ChEMBL document CHEMBL1131013, “Synthesis and evaluation of analogues of the partial agonist 6-(propyloxy)-4-(methoxymethyl)-beta-carboline-3-carboxylic acid ethyl ester (6-PBC) and the full agonist 6-(benzyloxy)-4-(methoxymethyl)-beta-carboline-3-carboxylic acid ethyl ester (Zk 93423) at wild type and recombinant GABAA receptors” (J Med Chem, 1998)

Legend:
[1] = target: T1, GABA-A receptor; alpha-3/beta-3/gamma-2 (Homo sapiens, UniProt P18507+P28472+P34903); test: Binding affinity measured using LtK- cell membranes expressing GABA alpha-3-beta-3-gamma-2 receptor
T1 sequence (P18507 whole entry): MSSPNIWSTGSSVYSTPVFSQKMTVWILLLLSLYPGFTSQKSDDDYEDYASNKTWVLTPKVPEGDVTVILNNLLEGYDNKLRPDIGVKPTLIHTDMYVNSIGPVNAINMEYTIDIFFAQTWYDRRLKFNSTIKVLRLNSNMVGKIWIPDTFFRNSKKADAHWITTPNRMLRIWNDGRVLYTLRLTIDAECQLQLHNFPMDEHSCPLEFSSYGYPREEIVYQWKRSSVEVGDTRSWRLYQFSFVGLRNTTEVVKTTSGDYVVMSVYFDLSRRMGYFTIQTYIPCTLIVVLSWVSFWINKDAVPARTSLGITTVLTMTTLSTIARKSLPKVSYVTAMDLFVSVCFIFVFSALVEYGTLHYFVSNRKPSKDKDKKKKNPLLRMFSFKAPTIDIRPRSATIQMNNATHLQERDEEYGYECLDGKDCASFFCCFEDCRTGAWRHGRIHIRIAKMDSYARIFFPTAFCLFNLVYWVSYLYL
T1 sequence (P28472 whole entry): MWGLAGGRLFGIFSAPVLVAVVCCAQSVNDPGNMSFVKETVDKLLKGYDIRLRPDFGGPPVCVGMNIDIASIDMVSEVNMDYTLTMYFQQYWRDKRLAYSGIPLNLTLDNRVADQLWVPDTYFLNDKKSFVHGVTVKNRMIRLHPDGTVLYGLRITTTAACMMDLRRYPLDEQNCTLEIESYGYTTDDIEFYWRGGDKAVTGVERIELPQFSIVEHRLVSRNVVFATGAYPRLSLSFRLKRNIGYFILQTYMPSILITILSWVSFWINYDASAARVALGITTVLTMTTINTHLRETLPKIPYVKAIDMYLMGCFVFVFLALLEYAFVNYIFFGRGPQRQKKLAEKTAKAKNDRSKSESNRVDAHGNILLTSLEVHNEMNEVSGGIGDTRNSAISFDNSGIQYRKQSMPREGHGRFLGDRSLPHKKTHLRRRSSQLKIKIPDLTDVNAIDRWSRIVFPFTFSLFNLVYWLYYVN
T1 sequence (P34903 whole entry): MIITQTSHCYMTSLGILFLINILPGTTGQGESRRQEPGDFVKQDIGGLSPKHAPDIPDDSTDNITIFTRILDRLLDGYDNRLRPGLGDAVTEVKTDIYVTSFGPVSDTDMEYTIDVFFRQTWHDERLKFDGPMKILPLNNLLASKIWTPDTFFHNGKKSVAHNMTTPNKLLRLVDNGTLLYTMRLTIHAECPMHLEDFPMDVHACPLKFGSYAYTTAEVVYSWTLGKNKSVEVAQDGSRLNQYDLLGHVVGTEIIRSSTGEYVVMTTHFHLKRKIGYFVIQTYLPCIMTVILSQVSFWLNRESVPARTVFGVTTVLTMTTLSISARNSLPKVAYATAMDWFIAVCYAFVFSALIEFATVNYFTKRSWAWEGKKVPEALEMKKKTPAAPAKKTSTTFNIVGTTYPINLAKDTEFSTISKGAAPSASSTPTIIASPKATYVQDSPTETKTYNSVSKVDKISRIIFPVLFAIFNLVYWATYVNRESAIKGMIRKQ

[2] = target: T2, GABA-A receptor; alpha-2/beta-3/gamma-2 (Homo sapiens, UniProt P18507+P28472+P47869); test: Binding affinity measured using LtK- cell membranes expressing GABA alpha-2-beta-3-gamma-2 receptor
T2 sequence (P18507 whole entry): T1 sequence (P18507 whole entry)
T2 sequence (P28472 whole entry): T1 sequence (P28472 whole entry)
T2 sequence (P47869 whole entry): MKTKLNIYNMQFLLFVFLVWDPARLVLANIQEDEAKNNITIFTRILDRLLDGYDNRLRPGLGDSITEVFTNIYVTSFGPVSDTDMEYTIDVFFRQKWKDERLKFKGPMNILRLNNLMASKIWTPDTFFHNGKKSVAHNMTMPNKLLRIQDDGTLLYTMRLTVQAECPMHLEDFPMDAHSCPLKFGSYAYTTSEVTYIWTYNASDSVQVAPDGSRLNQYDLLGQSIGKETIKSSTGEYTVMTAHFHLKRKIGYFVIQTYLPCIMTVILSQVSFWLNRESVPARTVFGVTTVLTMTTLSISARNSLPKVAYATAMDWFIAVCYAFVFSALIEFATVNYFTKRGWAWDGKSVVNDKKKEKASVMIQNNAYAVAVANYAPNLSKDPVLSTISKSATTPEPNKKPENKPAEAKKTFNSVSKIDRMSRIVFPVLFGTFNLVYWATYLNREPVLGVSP

[3] = target: GABA-A receptor; anion channel; test: Displacement of [3H]flunitrazepam from GABA-A Benzodiazepine receptor of rat brain cortical membranes; type: cell membranes, Membrane
Outline: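 Rat cerebral cortex homogenized in 50 mM Tris-citrate, pH 7.4, and washed by centrifugation (20000g). […] Nonspecific binding with 10 μM Ro15-1788. Ended by vacuum filtration. IC50 estimated from at least six inhibitor concentrations; mean ± SEM of at least three determinations.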

[4] = target: T3, GABA-A receptor; alpha-1/beta-3/gamma-2 (Homo sapiens, UniProt P14867+P18507+P28472); test: Binding affinity measured using LtK- cell membranes expressing GABA alpha-1-beta-3-gamma-2 receptor
T3 sequence (P14867 whole entry): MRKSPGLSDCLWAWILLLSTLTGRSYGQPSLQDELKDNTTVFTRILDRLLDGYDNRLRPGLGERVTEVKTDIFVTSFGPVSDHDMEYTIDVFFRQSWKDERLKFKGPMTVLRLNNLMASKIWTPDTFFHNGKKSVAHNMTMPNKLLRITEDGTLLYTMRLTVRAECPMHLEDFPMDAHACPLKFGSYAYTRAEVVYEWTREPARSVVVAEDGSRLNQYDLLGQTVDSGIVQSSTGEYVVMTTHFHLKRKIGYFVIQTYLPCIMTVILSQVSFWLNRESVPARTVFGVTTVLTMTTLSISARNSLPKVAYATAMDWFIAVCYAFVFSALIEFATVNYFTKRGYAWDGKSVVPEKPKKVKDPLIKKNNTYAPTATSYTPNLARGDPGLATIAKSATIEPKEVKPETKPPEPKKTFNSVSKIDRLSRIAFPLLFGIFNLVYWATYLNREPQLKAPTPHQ
T3 sequence (P18507 whole entry): T1 sequence (P18507 whole entry)
T3 sequence (P28472 whole entry): T1 sequence (P28472 whole entry)

[5] = target: GABA-A receptor; alpha-6/beta-3/gamma-2 (Homo sapiens, UniProt P18507+P28472+Q16445); test: Binding affinity measured using LtK- cell membranes expressing Gamma-aminobutyric acid A receptor alpha-6-beta-3-gamma-2
Sequence of GABA-A receptor; alpha-6/beta-3/gamma-2 (Q16445 whole entry, one chain of several): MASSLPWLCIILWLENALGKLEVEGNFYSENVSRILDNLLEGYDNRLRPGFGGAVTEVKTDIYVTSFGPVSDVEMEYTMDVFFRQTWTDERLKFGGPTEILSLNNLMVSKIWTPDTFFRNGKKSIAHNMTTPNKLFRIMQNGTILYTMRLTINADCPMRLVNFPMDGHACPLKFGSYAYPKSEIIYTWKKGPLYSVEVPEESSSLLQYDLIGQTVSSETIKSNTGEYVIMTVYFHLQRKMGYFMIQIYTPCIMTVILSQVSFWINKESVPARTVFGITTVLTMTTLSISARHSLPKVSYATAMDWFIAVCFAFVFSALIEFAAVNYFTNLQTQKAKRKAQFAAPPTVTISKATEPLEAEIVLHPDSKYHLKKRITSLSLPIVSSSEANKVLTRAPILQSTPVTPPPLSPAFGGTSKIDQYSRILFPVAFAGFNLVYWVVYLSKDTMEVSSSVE
Outline: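 Ltk- cells expressing human α6β3γ2, scraped into PBS and resuspended in 10 mM KH2PO4/100 mM KCl pH 7.4. 1 h at 4 °C to equilibrium, filtration, scintillation counting.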

[6] = target: T4, GABA-A receptor; alpha-5/beta-3/gamma-2 (Homo sapiens, UniProt P18507+P28472+P31644); test: Binding affinity measured using LtK- cell membranes expressing Gamma-aminobutyric acid A receptor alpha-5-beta-3-gamma-2
T4 sequence (P18507 whole entry): T1 sequence (P18507 whole entry)
T4 sequence (P28472 whole entry): T1 sequence (P28472 whole entry)
T4 sequence (P31644 whole entry): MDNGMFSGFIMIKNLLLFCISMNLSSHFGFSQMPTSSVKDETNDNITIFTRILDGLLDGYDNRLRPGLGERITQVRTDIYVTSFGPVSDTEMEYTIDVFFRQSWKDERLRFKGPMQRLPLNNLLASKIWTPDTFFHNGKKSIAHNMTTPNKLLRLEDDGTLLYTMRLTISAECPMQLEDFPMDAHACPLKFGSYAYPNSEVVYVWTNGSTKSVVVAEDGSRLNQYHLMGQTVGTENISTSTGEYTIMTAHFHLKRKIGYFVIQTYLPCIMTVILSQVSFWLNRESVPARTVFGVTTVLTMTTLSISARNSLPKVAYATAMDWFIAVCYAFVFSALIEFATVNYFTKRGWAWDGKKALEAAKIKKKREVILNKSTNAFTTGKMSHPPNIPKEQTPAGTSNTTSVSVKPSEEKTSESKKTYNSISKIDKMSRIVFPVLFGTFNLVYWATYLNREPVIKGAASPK

[7] = target: T4, GABA-A receptor; alpha-5/beta-3/gamma-2; test: Binding affinity for GABA-A alpha-5-beta-3-gamma-2 receptor expressed in L (tk-) cells; type: cell-based
Outline: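 Competition binding against [3H]Ro15-1788 (1-2 nM final) on human GABAA receptors expressed in Ltk- cells, scraped into PBS and resuspended in 10 mM KH2PO4/100 mM KCl pH 7.4. Incubated to equilibrium 1 h at 4 °C, filtered, scintillation counted.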

[8] = target: T2, GABA-A receptor; alpha-2/beta-3/gamma-2; test: Binding affinity for GABA-A alpha-2-beta-3-gamma-2 receptor expressed in L(tk-) cells; type: cell-based
Outline: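 Competition binding on Ltk- cells expressing human α2β3γ2 GABAA receptors. Cells were scraped into PBS, centrifuged at 3000g and resuspended in phosphate buffer (10 mM KH2PO4, 100 mM KCl, pH 7.4 at 4 °C). Radioligand was [3H]Ro15-1788 at 1–2 nM, with test compound at 10^-9–10^-5 M. Nonspecific binding was defined by 10^-5 M diazepam. Incubation ran 1 h at 4 °C to equilibrium, followed by filtration and scintillation counting.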

CCOC(=O)c1[nH]cc2nc3ccc(OC)cc3c-2c1COC
Ki [1]: 1.72 nM
Ki [2]: 1.19 nM
IC50 [3]: 1 nM
Ki [4]: 0.14 nM
Ki [5]: > 10 µM
Ki [6]: 4 nM

CCOC(=O)c1ncc2c(c1CC)c1cc(OCc3ccccc3)ccc1n2C
IC50 [3]: > 5000 nM

CCOC(=O)c1cc2c3cc(OCc4ccccc4)ccc3n(C)c2cn1
IC50 [3]: > 5000 nM

CCCCCCCCOc1ccc2[nH]c3cnc(C(=O)OCC)c(CC)c3c2c1
Ki [1]: 35000 nM
Ki [7]: 12.7 µM
Ki [2]: 29700 nM
IC50 [3]: > 1000 nM
Ki [5]: > 30 µM

CCCOc1[nH]cc2nc3ccc(OCc4ccccc4)cc3c-2c1COC
IC50 [3]: 63.8 nM

CCCOc1ccc2[nH]c3cnc(C(=O)OCC)c(COC)c3c2c1
Ki [1]: 2.2 nM
Ki [2]: 1.21 nM
IC50 [3]: 8.1 nM
Ki [4]: 0.49 nM
Ki [5]: 1.34 µM
Ki [6]: 2.4 nM

CCOc1cc2c(cn1)[nH]c1ccccc12
Ki [4]: 6.43 nM
Ki [5]: > 1 µM
Ki [8]: 25.1 nM
Ki [6]: 868 nM

CCCOc1ccc2[nH]c3cnc(C(=O)OC(C)C)c(COC)c3c2c1
IC50 [3]: 30.8 nM

COCc1c(N=C=S)[nH]cc2nc3ccc(OCc4ccccc4)cc3c1-2
Ki [1]: 58.8 nM
Ki [2]: 82.6 nM
IC50 [3]: 40 nM
Ki [4]: 25 nM
Ki [5]: > 10 µM
Ki [6]: 159 nM

CCCOc1ccc2[nH]c3cnc(OCCC)c(COC)c3c2c1
Ki [1]: 270 nM
Ki [2]: 214 nM
IC50 [3]: 43.2 nM
Ki [4]: 24.6 nM
Ki [5]: > 10 µM
Ki [6]: 332 nM

CCCCCCCCOc1ccc2[nH]c3cnc(C(=O)OCC)c(COC)c3c2c1
Ki [1]: > 3000 nM
Ki [2]: > 3000 nM
IC50 [3]: 330 nM
Ki [4]: > 1000 nM
Ki [5]: > 3 µM
Ki [6]: > 3000 nM

COCc1c(/N=C(/S)OC)[nH]cc2nc3ccc(OCc4ccccc4)cc3c1-2
IC50 [3]: 176 nM

CCCCCCCCOc1ccc2c(c1)c1c(COC)c(C(=O)OCC)ncc1n2C
Ki [1]: > 3000 nM
Ki [2]: > 3000 nM
IC50 [3]: > 1000 nM
Ki [4]: > 3000 nM
Ki [5]: > 3 µM
Ki [6]: > 3000 nM

CCCOc1ccc2[nH]c3cnc(N)c(COC)c3c2c1
Ki [1]: 700 nM
Ki [2]: 540 nM
IC50 [3]: 697 nM
Ki [4]: 45 nM
Ki [5]: > 3 µM
Ki [6]: 380 nM

COCc1c(N)[nH]cc2nc3ccc(OCc4ccccc4)cc3c1-2
IC50 [3]: 271 nM

CCOC(=O)c1[nH]cc2nc3ccc(OCc4cccc5ccccc45)cc3c-2c1CC
Ki [1]: 300 nM
Ki [2]: 291 nM
IC50 [3]: 13.9 nM
Ki [4]: 183 nM
Ki [5]: > 10 µM
Ki [6]: 270 nM

CCOC(=O)c1[nH]cc2nc3ccc(OCc4cccc5ccccc45)cc3c-2c1COC
Ki [1]: 293 nM
IC50 [3]: 55.5 nM
Ki [4]: 15.4 nM
Ki [5]: > 1 µM
Ki [6]: 323 nM

CCOC(=O)c1ncc2c(c1COC)c1cc(OCc3cccc4ccccc34)ccc1n2C
IC50 [3]: 730 nM
